EC and IC50 data for 13 compounds are collected here from ChEMBL document CHEMBL3853277, “Efficient Synthesis of Glaziovianin A Isoflavone Series from Dill and Parsley Extracts and Their in Vitro/in Vivo Antimitotic Activity” (J Nat Prod, 2016).

Assay [1] relates to Paracentrotus lividus. The experiment in a line: Antimitotic activity in sea urchin Paracentrotus lividus L embryo assessed as induction of cleavage alteration. Type of assay: functional. In outline: (§1)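 Gametes collected by intracoelomic 0.5 M KCl injection; fertilized eggs (8−15 min postfertilization) exposed in seawater to 2-fold decreasing concentrations, up to 2000 embryos/mL, room temperature. Stocks 10 mM in DMSO diluted 10-fold in 96% EtOH. Cleavage alteration/arrest scored at 2.5−5.5 h; effective threshold concentration reported, duplicate measurements.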

The test system of assay [2] is Paracentrotus lividus. The experiment in a line: Antimitotic activity against sea urchin Paracentrotus lividus L embryo assessed as induction of embryo spinning. The assay is classed as functional. In outline:
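Hatched free-swimming blastulae (8−9 h postfertilization) exposed to 2-fold decreasing concentrations in seawater, room temperature; DMSO stock diluted 10-fold in 96% EtOH. Observed to four-arm pluteus (34−36 h); spinning on well bottom without forward movement scored as microtubule destabilization; effective threshold concentration, duplicate measurements.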

Assay [3] can be described thus: Growth inhibition of human PBMC cells measured after 48 hrs by MTS assay. The assay is classed as cell-based. In outline:
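PBMCs from healthy volunteers by Ficoll-Paque density separation, washed in RPMI 1640, cultured in RPMI 1640 with 10% heat-inactivated FBS at 37 °C, 5% CO2. Seeded 1 × 10^4 cells/well, treated 48 h at 0.01−100 μM, 0.1% DMSO control, quadruplicate wells; MTS read at 490 nm; IC50 by sigmoidal fitting, three experiments.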

Assay [4] relates to Paracentrotus lividus. The experiment in a line: Antimitotic activity against sea urchin Paracentrotus lividus L embryo assessed as induction of cleavage arrest. The assay is classed as functional. In outline: as §1
The nature of assay [5]: Growth inhibition of human HCT116 cells measured after 48 hrs by MTS assay. Type of assay: functional, cell-based. The following applies: HCT-116, 48 h. The method in brief: (§2)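 Cancer lines grown in their own media with 10% FBS at 37 °C, 5% CO2; 1 × 10^4 cells/well treated 48 h at 0.01−100 μM (DMSO stocks, 0.1% DMSO control), quadruplicate wells. MTS reagent 1−4 h, absorbance 490 nm. IC50 by sigmoidal fitting; mean ± SD of three independent experiments.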
(In general: Tetrazolium assays rely on reduction of a dye to a coloured formazan, in cell work by metabolically active cells.)

Assay [6] can be described thus: Growth inhibition of human A375 cells measured after 48 hrs by MTS assay. The settings on record: A-375, 48 h. Type of assay: functional, cell-based. In outline:
as §2

The nature of assay [7]: Growth inhibition of human MDA-MB-231 cells measured after 48 hrs by MTS assay. Type of assay: functional, cell-based. The settings on record: MDA-MB-231, 48 h. In outline: as §2
Assay [8] can be described thus: Growth inhibition of human PC3 cells measured after 48 hrs by MTS assay. The assay is classed as functional, cell-based. The following applies: PC-3, 48 h. In outline: as §2
Assay [9] can be described thus: Growth inhibition of human SKOV3 cells measured after 48 hrs by MTS assay. The assay is classed as functional, cell-based. The settings on record: SK-OV-3, 48 h. In outline:
as §2

Assay [10] can be described thus: Growth inhibition of human DU145 cells measured after 48 hrs by MTS assay. The assay is classed as functional, cell-based. The settings on record: DU-145, 48 h. The method in brief: as §2
Assay [11] can be described thus: Growth inhibition of human A549 cells by MTS assay. The assay is classed as functional, cell-based. The method in brief: as §2
The subject of assay [12] is Paracentrotus lividus. The experiment in a line: Antimitotic activity against sea urchin Paracentrotus lividus L embryo assessed as induction of tuberculate egg formation. Type of assay: functional. In outline:
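Fertilized eggs were exposed 8−15 min post-fertilization to 2-fold decreasing concentrations, as a monolayer of up to 2000 embryos/mL in filtered seawater at room temperature. The 10 mM DMSO stock was diluted 10-fold in 96% EtOH. Cleavage alteration or arrest was scored by light microscopy at 2.5−5.5 h post-fertilization, and the effective threshold concentration was recorded from duplicate measurements.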

SMILES strings stand for the structures.

The IC50 is the point on the concentration scale where inhibition reaches its midpoint. A high value points to weaker potency in that assay. In the case of `COc1cc2occ(-c3cc(OC)c(OC)c(OC)c3OC)c(=O)c2cc1OC`, the EC in the assay with Paracentrotus lividus [1], in the assay on Paracentrotus lividus [2] and in the assay with Paracentrotus lividus [4] was >4 µM each time. Also, the IC50 in [3], in assay [5], in [6], in [7], in assay [8] and in assay [9] was > 10 µM throughout. Besides, the IC50 in assay [10] and in assay [11] was > 10 µM in each case.
`COc1ccc(-c2coc3cc(OC)c(OC)cc3c2=O)cc1`: the EC was 0.2 µM in the assay with Paracentrotus lividus [1], >5 µM in the assay with Paracentrotus lividus [2] and 1 µM in the assay on Paracentrotus lividus [12]. For the same compound, the IC50 in assay [3], in [5], in assay [6], in [7], in assay [8] and in assay [9] was > 10 µM each time. For the same compound, the IC50 in assay [10] and in assay [11] was > 10 µM each time.
Regarding `COc1ccc(-c2coc3cc(OC)c(OC)cc3c2=O)cc1OC`, the results for the EC with Paracentrotus lividus [1], in the assay with Paracentrotus lividus [2] and in the assay with Paracentrotus lividus [4] were 4 µM, >4 µM and >4 µM, respectively. For the same compound, the IC50 in [3], in assay [5], in assay [6], in [7], in [8] and in [9] was > 10 µM throughout. In addition, the IC50 in assay [10] and in assay [11] was > 10 µM each time.
Take `COc1ccc(-c2coc3c(OC)c(OC)c(OC)cc3c2=O)cc1OC`: the EC in the assay with Paracentrotus lividus [1] is 4 µM; with Paracentrotus lividus [2] it was >4 µM; with Paracentrotus lividus [4] it was >4 µM.
Take `COc1cc2occ(-c3cc(OC)c4c(c3)OCO4)c(=O)c2cc1OC`: the EC in the assay on Paracentrotus lividus [1] was 0.1 µM; in the assay with Paracentrotus lividus [2] it was >5 µM; in the assay with Paracentrotus lividus [12], 1 µM. Also, the IC50 is > 10 µM in [3]; > 10 µM in assay [5]; 6.1 µM in assay [6]; > 10 µM in assay [7]; > 10 µM in assay [8]; > 10 µM in assay [9]. For the same compound, the IC50 in assay [10] and in [11] was > 10 µM throughout.
`COc1ccc(-c2coc3c(OC)c4c(c(OC)c3c2=O)OCO4)cc1OC`: the EC in the assay on Paracentrotus lividus [1], in the assay with Paracentrotus lividus [2] and in the assay with Paracentrotus lividus [4] was >4 µM throughout. The concentration for half-maximal inhibition (IC50) in assay [3], in assay [5], in [6], in [7], in assay [8] and in [9] was > 10 µM each time. Moreover, the IC50 in [10] and in [11] was > 10 µM in each case.
With `COc1cc2occ(-c3cc(OC)c(OC)c(OC)c3)c(=O)c2cc1OC`, the figures for the EC with Paracentrotus lividus [1], in the assay on Paracentrotus lividus [2] and in the assay on Paracentrotus lividus [12] were 0.2 µM, >5 µM and 1 µM, respectively. For the same compound, the half-inhibitory concentration (IC50) was > 10 µM in assay [3]; 2.8 µM in [5]; 3.2 µM in assay [6]; > 10 µM in [7]; 5.1 µM in assay [8]; 4.3 µM in assay [9]. Moreover, the values for the IC50 in assay [10] and in assay [11] were 4.9 µM and > 10 µM, respectively.
Regarding `COc1cc2occ(-c3cc4c(c(OC)c3OC)OCO4)c(=O)c2cc1OC`, the EC with Paracentrotus lividus [1] is 0.5 µM; in the assay with Paracentrotus lividus [2] it was >5 µM; in the assay with Paracentrotus lividus [12] it was 5 µM. The IC50 is > 10 µM in assay [3]; 3.4 µM in assay [5]; 1.7 µM in assay [6]; 7.1 µM in [7]; 7.3 µM in assay [8]; > 10 µM in assay [9]. In addition, the IC50 in [10] was 6.4 µM; in [11] it was > 10 µM.
On to `COc1cccc(-c2coc3cc(OC)c(OC)cc3c2=O)c1`, for which the EC with Paracentrotus lividus [1] was 2 µM; in the assay with Paracentrotus lividus [2], >5 µM; with Paracentrotus lividus [4], >4 µM. The IC50 in [3], in [5], in assay [6], in [7], in assay [8] and in assay [9] was > 10 µM in each case. Moreover, the IC50 in assay [10] and in assay [11] was > 10 µM in each case.
`COc1ccc(-c2coc3cc(OC)c(O)cc3c2=O)cc1`: the results for the EC in the assay on Paracentrotus lividus [1], with Paracentrotus lividus [2] and in the assay with Paracentrotus lividus [12] were 1 µM, >5 µM and 4 µM, respectively.
`COc1ccc(-c2coc3cc(OC)c(OC)c(OC)c3c2=O)cc1`: the EC with Paracentrotus lividus [1], in the assay with Paracentrotus lividus [2] and with Paracentrotus lividus [4] was >4 µM throughout.
`COc1ccc(/C=C\c2cc(OC)c(OC)c(OC)c2)cc1OP(=O)([O-])[O-].[Na+].[Na+]` [FOSBRETABULIN DISODIUM]: the EC in the assay with Paracentrotus lividus [1] turned out to be 0.005 µM; in the assay on Paracentrotus lividus [2] it was 0.05 µM; in the assay on Paracentrotus lividus [4], 0.01 µM. The IC50 in [3] is 0.17 µM; in assay [5] it was 0.0016 µM; in assay [6] it was 0.0016 µM; in assay [7], 0.0028 µM; in assay [8], 0.0062 µM; in [9], 0.0077 µM. For the same compound, the IC50 turned out to be 0.0014 µM in assay [10] and 0.0234 µM in [11].
Turning to `COc1cc2occ(-c3cc(OC)c4c(c3OC)OCO4)c(=O)c2cc1OC` [GLAZIOVIANIN A], the EC in the assay with Paracentrotus lividus [1] was found to be 0.05 µM; in the assay with Paracentrotus lividus [2], 4 µM; with Paracentrotus lividus [4], 0.5 µM. The IC50 in [3] is > 10 µM; in [5], 0.69 µM; in assay [6], 0.27 µM; in assay [7], 2.2 µM; in assay [8] it was 0.83 µM; in assay [9], 0.43 µM. In addition, the IC50 in [10] was determined as 0.87 µM; in [11], 1.1 µM.
